MIN6 prolif = MIN6 beta-cell proliferation induction. MIN6 cells proliferation, ATPlite luminescence, 48 h; cells starved in 0.2% serum; 100% = growth in 10% serum. proliferation, % at 10 µM. 330,000 compounds, 0.29% hits. AID 2380;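 active = compounds whose signal lies at least 3.5 SD above the mean of all wells on their plate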
PG9 Ab binder = small molecules binding HIV-1 gp120 antibody PG9. AID 624416. TR-FRET gp120-PG9 antibody binding. inhibition, % at 6.7 µM. 360,000 compounds, 0.43% hits; in the data active = inhibition above about 8.5%
NR1D1 modulator = modulators of human Rev-erb alpha DNA binding; P20393; Rev-erbα–FITC-DNA binding, fluorescence polarization, 90 min; activity, % at 10 µM; 370,000 compounds, 0.79% hits; AID 1259318;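 active = activity above about 14%, limit read from the data; passing the limit was not always enough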
UCH37 DUB inh = inhibitors of human deubiquitinating enzyme UCH37 | purified proteasome/UCH37, Ub-AMC cleavage fluorescence | inhibition, % (test concentration not listed) | Q9Y5K5 | 330,000 compounds, 0.33% hits;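 active = mean inhibition over replicate wells above about 20%, limit read from the data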
Target sequence (Q9Y5K5 whole entry, looked up): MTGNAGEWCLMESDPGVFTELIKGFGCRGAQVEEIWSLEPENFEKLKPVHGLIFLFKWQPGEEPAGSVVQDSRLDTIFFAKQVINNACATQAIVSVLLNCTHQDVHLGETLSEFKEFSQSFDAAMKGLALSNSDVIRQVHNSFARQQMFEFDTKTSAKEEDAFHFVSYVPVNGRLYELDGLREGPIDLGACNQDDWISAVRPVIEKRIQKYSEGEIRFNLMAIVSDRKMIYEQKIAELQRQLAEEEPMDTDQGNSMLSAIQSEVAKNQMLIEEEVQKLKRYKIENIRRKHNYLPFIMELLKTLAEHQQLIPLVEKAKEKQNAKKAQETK
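Schedule: 30 min plus 25 min, room temperature / Material: human UCH37 within purified proteasomes / Technique: AMC fluorescence intensity at 355/460 nm / Buffer or medium: pH 7.4 Tris-HCl (50 mM) with ovalbumin, ATP-MgCl2, DTT / Controls: wells without proteasome as full block, compound-free enzyme plus substrate as uninhibited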
Yeast superoxide = lowers age-related superoxide in aged yeast cells; S. cerevisiae aged cells, superoxide DHE fluorescence; active compounds read low; superoxide response (% of plate mean), % at 10 µM; 330,000 compounds, 0.18% hits; AID 2690;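 active = superoxide response under a set limit, about three screen SD below normal, cut at about 65% in these data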;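 note: yeast aged for seven days with compound at 30 °C before DHE staining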
Rce1 inh = inhibitors of yeast Ras-converting enzyme; Q03530; yeast membranes, quenched prenylated peptide cleavage fluorescence; calls only; 290,000 compounds, 0.27% hits; AID 2563;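 active = fall in fluorescence gain of 50% or more versus controls, with final raw signal at or below 3038400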
NR1D1 mod conf = confirmation of modulators of human Rev-erb alpha DNA binding. Rev-erb alpha FITC-DNA binding, fluorescence polarization, 90 min. activation, % at 25 µM. 3,000 compounds, 61% hits. shares compounds with NR1D1 modulator. AID 1259319;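 active = activation at or above a set limit, or at least 3 SD above the negative control mean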
RORg DNA counter = affects RORgamma DNA binding in a Rev-erb alpha counter-screen; shares compounds with NR1D1 modulator; 910 compounds, 8% hits; IC50, µM; purified RORgamma protein-FITC-DNA binding, fluorescence polarization;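 active = Compounds whose fitted half-maximal concentration for disrupting protein-DNA binding is below 10 micromolar; the record names Rev-erb in its text, so the target is in doubt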
Hits are given with their value; - = inactive; . = not tested or not shown. In the library only some 1.9% were active in any assay of this set; here they are far more common.

SMILES	MIN6 prolif	PG9 Ab binder	NR1D1 modulator	UCH37 DUB inh	Yeast superoxide	Rce1 inh	NR1D1 mod conf	others
COc1ccc(OC)c(NC(=O)c2ccccc2SC)c1	-	-	-	-	-	-	.
Brc1cc2c(cc1-c1nc3ccccc3s1)OCO2	-	-	27.5	-	-	-	-
O=C(CSc1nc(C2CCCCC2)nc2ccccc12)NCc1ccc2c(c1)OCO2	-	-	20	-	-	.	-
CCCCNC1=CC(=O)C(NCCCC)=CC1=O	.	-	-	-	.	.	.
O=c1[nH]c(=O)n(CCc2ccc(F)cc2)c(O)c1C=NCc1ccc2c(c1)OCO2	-	-	21.0	-	-	-	26.3
Cc1cc(NC(=O)CSc2nc3c(C)c(C)ccc3cc2C)no1	-	-	24.6	-	-	-	-
NS(=O)(=O)c1ccc(CCNc2ccn3nc(-c4cccc(C(F)(F)F)c4)cc3n2)cc1	.	-	27.6	.	.	.	-
CC/C(=N\Nc1ccccc1[N+](=O)[O-])c1ccc(O)cc1	-	-	15	.	-	-	-
COc1cc2[nH]c(=O)c(C(=O)NCc3ccc(F)cc3)c(O)c2cc1OC	-	-	25.2	-	-	-	18.8
Cc1ccc(OCC(=NO)C(C)(C)C)c([N+](=O)[O-])c1	.	.	.	-	.	.	.
COCCNc1nc2c(-c3cccc(C(F)(F)F)c3)nnn2c2ccccc12	-	-	52	-	-	-	18
CCOc1cc(C=NNC(=O)CNc2cccc(C)c2)ccc1OC(=O)c1ccccc1	.	.	.	-	.	.	.
O=[N+]([O-])c1cc([N+](=O)[O-])c(Oc2cccnc2Br)cc1NN1CCCCC1	-	-	16.2	-	-	-	-
Cc1ccc2nc(-c3cccc(Br)c3)cc(C(=O)NCC3CCCO3)c2c1 (stereo not given)	-	-	24	-	-	-	-
COC(=O)NN=C(C)c1cccc(C(F)(F)F)c1	.	.	.	-	.	.	.
COc1ccc(N2CCN(c3oc(-c4ccc(OC)c(OC)c4)nc3C#N)CC2)cc1	-	-	58.0	-	-	-	-
CCOC(=O)Cc1csc(NC(=O)CSc2nc(-c3ccccc3)c(C#N)c(=O)[nH]2)n1	-	-	-	-	-	-	.
CC1=C(c2ccccc2)C(=O)C(C)(C)CC1=O	.	-	-	.	.	.	.
O=C(CC1S/C(=N/N=Cc2ccco2)NC1=O)Nc1cccc(Cl)c1Cl (stereo not given)	.	.	.	-	.	.	.
COc1ccc(-c2ccc(-c3noc(-c4cccc(OC)c4)n3)c(OC)n2)cc1	-	-	51.7	-	-	-	-
O=C(NN=Cc1cccc(F)c1)c1csc2c1CCCC2	.	.	.	-	.	.	.
COc1ccc(C=NNC(=O)c2ccc(-c3ccccc3)cc2)c(OC)c1OC	.	.	.	-	.	.	.
CCN(CC)c1ccc(/C=c2\sc3nnc(-c4ccccc4Cl)n3c2=O)cc1	-	-	18.9	.	-	-	-
CCOc1ccc(S(=O)(=O)NCCC2=CCCCC2)c2ccccc12	-	-	-	-	-	-	.
COc1ccc(C=NNC(=O)c2ccc(N(C)S(=O)(=O)c3ccccc3)cc2)c(OC)c1	.	.	.	-	.	.	.
SMILES	MIN6 prolif	PG9 Ab binder	NR1D1 modulator	UCH37 DUB inh	Yeast superoxide	Rce1 inh	NR1D1 mod conf	others
COc1cc2ccccc2cc1C(=O)Nc1ccc(Br)cn1	-	-	36	-	-	-	28
O=C(O)C/C(=C\c1ccc(N2CCOCC2)c([N+](=O)[O-])c1)c1nc2ccccc2s1	-	-	-	-	-	-	.
Cc1ccc(NS(=O)(=O)c2cccc(C(=O)NN=Cc3ccc4c(c3)OCCO4)c2)c(C)c1	.	.	.	-	.	.	.
Cc1cccc(C=NNC(=O)c2ccc(NC(=O)c3cccc(Cl)c3)cc2)n1	.	.	.	-	.	.	.
COC(=O)[C@]12CCCCC=C1N(Cc1cccc3ccccc13)C(=O)[C@H](CC(=O)NCc1cccs1)C2	.	-	16.1	.	.	.	-
CCCCC(C(=O)NC1CCCC1)N(Cc1ccccc1)C(=O)c1snc(C(N)=O)c1N (stereo not given)	-	-	22.2	-	-	-	-
Cc1sc2ncnc(N3CCC(C(=O)Nc4nc(-c5cccs5)cs4)CC3)c2c1C	-	-	-	.	-	-	.

Source: PubChem (several laboratories)
